ChEMBL document CHEMBL1130397, “Structure-activity relationships of (4-acylpyrrol-2-yl)alkanoic acids as inhibitors of the cytosolic phospholipase A2: variation of the substituents in positions 1, 3, and 5” (J Med Chem, 1997)
The source made the active and inactive calls. The rule behind the calls is not given here.

Columns and labels:
[1] = target: T1, Cytosolic phospholipase A2 (Bos taurus, UniProt A4IFJ5); test: Inhibition of cPLA2 measuring Calcium ionophore A-23,187-induced arachidonic acid release from bovine platelets with HPLC/UV detection; type: functional
T1 sequence (A4IFJ5 whole entry): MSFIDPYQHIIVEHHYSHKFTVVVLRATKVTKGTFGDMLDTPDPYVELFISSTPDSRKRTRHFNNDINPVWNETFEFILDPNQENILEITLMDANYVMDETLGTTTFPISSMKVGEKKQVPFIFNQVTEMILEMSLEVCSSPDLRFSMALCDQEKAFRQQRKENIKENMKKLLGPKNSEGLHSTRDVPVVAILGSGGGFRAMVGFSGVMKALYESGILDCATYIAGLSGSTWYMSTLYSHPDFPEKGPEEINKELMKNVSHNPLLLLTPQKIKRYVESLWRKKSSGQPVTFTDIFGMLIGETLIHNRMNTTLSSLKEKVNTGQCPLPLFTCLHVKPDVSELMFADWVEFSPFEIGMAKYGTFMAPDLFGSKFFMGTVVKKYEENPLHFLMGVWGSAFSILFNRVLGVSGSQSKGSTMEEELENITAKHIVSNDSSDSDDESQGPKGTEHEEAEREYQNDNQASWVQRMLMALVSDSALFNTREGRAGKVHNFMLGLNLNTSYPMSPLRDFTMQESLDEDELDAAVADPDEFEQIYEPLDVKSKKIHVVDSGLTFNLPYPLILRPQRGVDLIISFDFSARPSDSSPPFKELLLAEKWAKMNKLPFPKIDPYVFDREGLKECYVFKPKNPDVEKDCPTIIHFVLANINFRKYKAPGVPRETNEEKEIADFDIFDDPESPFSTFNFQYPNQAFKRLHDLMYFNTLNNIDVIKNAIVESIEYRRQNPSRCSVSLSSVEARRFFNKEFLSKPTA
In short: (§1)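 Bovine platelet suspension stimulated with calcium ionophore A23187; released arachidonic acid quantified by HPLC/UV. Test compounds in DMSO, or DMSO–0.05 M ethanolic NaOH, added after platelets in the latter case to protect ETYA. Assays run within 36 h of platelet isolation; platelets stored at 4 °C. Values averaged from at least two runs, error within ±20%.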

[2] = Percentage platelet cell lysis at 33 uM measured by turbidimetry.; type: functional, Bos taurus
In short: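 Turbidimetric lysis: ETYA solution, then test compound or solvent control, then bovine platelet suspension and calcium chloride at 37 °C. After dilution with phosphate-buffered saline, absorbance read at 800 nm; lysis lowers absorbance. Compounds dissolved in DMSO or DMSO–0.05 M ethanolic NaOH (1+1). Performed within 36 h of platelet isolation; platelets kept at 4 °C.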

[3] = system: Cytosolic phospholipase A2 (Bos taurus); test: Inhibition of cPLA2 measuring Calcium ionophore A-23,187-induced arachidonic acid release from bovine platelets with HPLC/UV detection; 0% inhibition at 3.3 uM concentration.
[4] = system: Cytosolic phospholipase A2 (Bos taurus); test: Inhibition of cPLA2 measuring Calcium ionophore A-23,187-induced arachidonic acid release from bovine platelets with HPLC/UV detection. at 3.3 uM concentration.
[5] = target: T1, Cytosolic phospholipase A2; test: Inhibition of cPLA2 measuring Calcium ionophore A-23,187-induced arachidonic acid release from bovine platelets with HPLC/UV detection.; type: functional; in short: as §1
[6] = Ability of arachidonic acid release at 10 uM; type: functional; in short: as §1
[7] = system: Cytosolic phospholipase A2 (Bos taurus); test: Inhibition of cPLA2 measuring Calcium ionophore A-23,187-induced arachidonic acid release from bovine platelets with HPLC/UV detection.; NA = 0% inhibition at 3.3 uM
[8] = system: Cytosolic phospholipase A2 (Bos taurus); test: Inhibition of cPLA2 measuring Calcium ionophore A-23,187-induced arachidonic acid release from bovine platelets with HPLC/UV detection; Not active at 20 uM
[9] = 33 uM, in the assay text read “at 33 uM” for “at 10 uM”

| Compound | Lysis [2] | IC50 ([5]; read-out: IC50) | other results |
| --- | --- | --- | --- |
| CCCCCCCCCCCC(=O)c1c(C)c(CC(=O)O)n(CCCCCCC(=O)O)c1C | 0% |  | IC50 [1]: 5.6 µM |
| CCCCCCCCCCCC(=O)c1c(C)c(CC(=O)O)n(CCCCCCCCC(=O)O)c1C | 21% |  | IC50 [1]: 3.3 µM |
| CCCCCCCCCCCCCCCCCC(=O)c1c(C)c(CCC(=O)O)n(Cc2ccc(Cl)cc2)c1C | 13% |  | inhibition [3]: inactive |
| CCCCCCCCCCCCCCCCCC(=O)c1c(C)c(CCC(=O)O)n(Cc2ccc(C(=O)N(C)C)cc2)c1C | 42% |  | inhibition [4]: 34% |
| CCCCCCCCCCCCCCCCNC(=O)[C@@H]1CCCN1 | 0% | 13 µM |  |
| CCCCCCCCCCCCCCCCCC(=O)c1c(C)c(CC(=O)O)n(C)c1Cc1ccccc1 | 0% | 12 µM |  |
| CCCCCCCCCCCCCCCCCC(=O)c1c(C)c(CC(=O)O)n(Cc2ccc(C)cc2)c1C | 29% | 9 µM |  |
| CCCCCCCCCCCC(=O)c1c(C)c(CCC(=O)O)n(CCCCCCC(=O)O)c1C | 0% |  | IC50 [1]: 3.8 µM |
| CCCCCCCCCCCCCCCCCC(=O)c1cc(CCC(=O)O)n(C)c1 | 0% | 14 µM |  |
| CCCCCCCCCCCCCCCCCC(=O)c1c(C)c(CC(=O)O)n(C)c1CCCCCCCCCCCC | 0% |  | Activity [6, 9]: 1.5 fold |
| CCCCCCCCCCCC(=O)c1c(C)c(CCC(=O)O)n(CCC(=O)O)c1C | 0% |  | IC50 [1]: 8 µM |
| CCCCCCCCCCCCCCCCCC(=O)c1c(C)c(CCC(=O)O)n(CC)c1C | 0% | 11 µM |  |
| CCCCCCCCCCCC(=O)c1c(C)c(CCC(=O)O)n(C)c1C | 0% |  | IC50 [1]: 13 µM |
| CCCCC/C=C\C/C=C\C/C=C\C/C=C\CCCC(=O)C(F)(F)F [ARACHIDONYL TRIFLUOROMETHYLKETONE] | 31% |  |  |
| CCCCCCCCCCCCCCCCCC(=O)c1c(C)c(CCC(=O)O)n(CCCCCC(=O)O)c1C | 54% |  | inhibition [4]: 52% |
| CCCCCCCCCCCCCCCCCC(=O)c1c(C)c(CCC(=O)O)n(Cc2ccc(C#N)cc2)c1C | 26% |  | inhibition [4]: 15% |
| CCCCCCCCCCCCCCCCCC(=O)c1c(Cc2ccccc2)c(CC(=O)O)n(Cc2ccccc2)c1C | 24% |  | Activity ([6]; 10 uM): 1.3 fold |
| CCCCCCCCCCCCCCCCCC(=O)c1c(C)c(CCC(=O)O)n(CCCCCC)c1C | 10% |  | inhibition [7]: inactive; IC50 [8]: Not Active |
| CCCCCCCCCCCC(=O)c1c(C)c(CCC(=O)O)n(CCCCCC(=O)O)c1C | 0% |  | IC50 [1]: 3.4 µM |
| CCCCCCCCCCCCCCCCCC(=O)c1c(C)c(CCC(=O)O)n(CCCCCCN(C)C)c1C | 0% |  | inhibition [4]: 33% |
| CCCCCCCCCCCCCCCCCC(=O)c1c(C)c(CC(=O)O)n(CCCCCCC)c1C | 19% |  | IC50 [5]: Not Active |
| CCCCCCCCCCCC(=O)c1c(C)c(CCC(=O)O)n(CCCCC(=O)O)c1C | 0% |  | IC50 [1]: 3.9 µM |
| CCCCCCCCCCCCCCCCCC(=O)c1c(C)c(CCC(=O)O)n(Cc2ccc(C(F)(F)F)cc2)c1C | 13% |  | inhibition [3]: inactive |
| CCCCCCCCCCCCCCCCCC(=O)c1c(C)c(CC(=O)O)n(Cc2ccccc2)c1C | 32% | 7 µM |  |

| Compound | Lysis [2] | IC50 ([5]; read-out: IC50) | other results |
| --- | --- | --- | --- |
| CCCCCCCCCCCCCCCCCC(=O)c1c(C)c(CCC(=O)O)n(CCCCCCO)c1C | 0% |  | inhibition [4]: 20% |
| CCCCCCCCCCCCCCCCCC(=O)c1c(C)c(CCC(=O)O)n(Cc2ccc(OC)cc2)c1C | 12% |  | inhibition [4]: 31% |
| CCCCCCCCCCCC(=O)c1c(C)c(CC(=O)O)n(CCCCCCCC(=O)O)c1C | 0% |  | IC50 [1]: 3.7 µM |
| CCCCCCCCCCCCCCCCCC(=O)c1c(C)c(CC(=O)O)n(CC)c1C | 10% | 9 µM |  |
| CCCCCCCCCCCCCCCCCC(=O)c1c(C)c(CCC(=O)O)n(Cc2ccc(C(=O)O)cc2)c1C | 57% |  | inhibition [4]: 47% |
| CCCCCCCCCCCC(=O)c1c(C)c(CC(=O)O)n(C)c1C | 0% |  | IC50 [1]: 11 µM |
| CCCCCCCCCCCC(=O)c1c(C)c(CC(=O)O)n(CCCCCC(=O)O)c1C | 0% |  | IC50 [1]: 11 µM |
| CCCCCCCCCCCCCCCCCC(=O)c1cc(CC(=O)O)n(C)c1 | 0% | 15 µM |  |
| CCCCCCCCCCCCCCCCCC(=O)c1c(C)c(CCC(=O)O)n(CCCCC)c1C | 13% | 10 µM | inhibition [4]: 23% |
| CCCCCCCCCCCCCCCCCC(=O)c1c(C)c(CCC(=O)O)n(CCCCCC(=O)N(C)C)c1C | 67% |  | inhibition [4]: 38% |
| CCCCCCCCCCCCCCCCCC(=O)c1c(C)c(CC(=O)O)n(CCC)c1C | 34% | 8 µM |  |
| CCCCCCCCCCCCCCCCCC(=O)c1c(C)c(CCC(=O)O)n(Cc2ccccc2)c1C | 19% | 12 µM | inhibition [4]: 20% |
| CCCCCCCCCCCC(=O)c1c(C)c(CCC(=O)O)n(CCCCCCCC(=O)O)c1C | 0% |  | IC50 [1]: 3.6 µM |
| CCCCCCCCCCCCCCCCCC(=O)c1c(C)c(CCC(=O)O)n(C)c1C | 0% | 13 µM |  |
| CCCCCCCCCCCCCCCCCC(=O)c1c(C)c(CCC(=O)O)n(Cc2ccc(C(N)=O)cc2)c1C | 0% |  | inhibition [4]: 44% |
| CCCCCCCCCCCCCCCCCC(=O)c1c(C)c(CCC(=O)O)n(CCCCCC#N)c1C | 39% |  | inhibition [4]: 40% |
| CCCCCCCCCCCCCCCCCC(=O)c1c(C)c(CC(=O)O)n(C)c1C | 0% | 10 µM |  |
| CCCCCCCCCCCCCCCCCC(=O)c1c(CCCCCCCCCCCC)c(CC(=O)O)n(C)c1C | 0% |  | Activity [6, 9]: 1.5 fold |
| CCCCCCCCCCCCCCCCCC(=O)c1c(C)c(CCC(=O)O)n(Cc2ccc(O)cc2)c1C | 0% |  | inhibition [4]: 30% |
| CCCCCCCCCCCCCCCCCC(=O)c1c(Cc2ccccc2)c(CC(=O)O)n(C)c1C | 22% | 10 µM |  |
| CCCCCCCCCCCCCCCCCC(=O)c1c(C)c(CCC(=O)O)n(Cc2ccc(C)cc2)c1C | 14% |  | IC50 [8]: Not Active; inhibition [3]: inactive |
| CCCCCCCCCCCCCCCCCC(=O)c1c(C)c(CC(=O)O)n(CCCCCC)c1C | 37% | > 10 µM |  |
| CCCCCCCCCCCCCCCCCC(=O)c1c(C)c(CCC(=O)O)n(CCC)c1C | 0% | 11 µM |  |
| CCCCCCCCCCCCCCCCCC(=O)c1c(C)c(CC(=O)O)n(CCCCCCCCCCCC)c1C | 0% |  | Activity [6, 9]: 1.5 fold |
